# Dyrk1A ADPGlo: rat Dyrk1A kinase inhibitors, primary screen, biochemical, single point, plate reader. inhibition, % at 12.5 µM. 310,000 compounds, 0.43% hits. Dual specificity tyrosine-phosphorylation-regulated kinase 1A (Rattus norvegicus), Q63470. AID 504441, 2011. ADP-Glo luminescence, NFATc1 peptide; in the data active = inhibition above about 50%;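 note: plate controls were vehicle with enzyme for no effect and no enzyme for full effect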
# PvdQ inh: P. aeruginosa PvdQ acylase inhibitors, primary screen, biochemical, fluorescence, plate reader and imaging, single point; purified PvdQ acylase; 340,000 compounds, 0.063% hits; inhibition, % at 10 µM; AID 488965, 2010; in the data active = inhibition above about 30%, passing the limit was not always enough;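 note: 0% = vehicle neutral wells and 100% = reference inhibitor wells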
# TbMetRS inhib: T. brucei MetRS inhibitors, primary screen, biochemical, luminescence; purified T. brucei MetRS, ATP depletion, Kinase-Glo luminescence; inhibition, % at 11.9 µM; 360,000 compounds, 0.4% hits;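 active = inhibition above a per-plate cutoff of the control wells' mean inhibition plus 3 SD, cut at about 5.5% in these data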;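 note: 0% = DMSO wells median and 100% = median of wells with control inhibitor compound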
#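 Material: parasite MetRS enzyme / Replication: singlicate, one well per compound / Signal: luminescence of leftover ATP / Schedule: 2 h aminoacylation at 25 °C after 15 min preincubation / Medium: HEPES-MgCl2-KCl buffer plus DTT, spermine, BSA, pyrophosphatase / Doses: 11.9 µM single point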
# CDK5 inh: inhibitors of human CDK5/p35 kinase, primary screen, biochemical, single concentration; Recombinant CDK5/p35, ADP-Glo luminescence, 60 min; AID 488839, 2010; inhibition, % at 10 µM; 330,000 compounds, 0.01% hits; Cyclin-dependent kinase 5 (Homo sapiens) + Cyclin-dependent kinase 5 activator 1 (Homo …;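 active = highest replicate inhibition of at least 50% and at least 75% of replicates reaching 50%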;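 note: plate controls were DMSO neutral control for no effect and GW8510 at 10 µM for full effect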
# Target sequence (Q00535 whole entry, looked up): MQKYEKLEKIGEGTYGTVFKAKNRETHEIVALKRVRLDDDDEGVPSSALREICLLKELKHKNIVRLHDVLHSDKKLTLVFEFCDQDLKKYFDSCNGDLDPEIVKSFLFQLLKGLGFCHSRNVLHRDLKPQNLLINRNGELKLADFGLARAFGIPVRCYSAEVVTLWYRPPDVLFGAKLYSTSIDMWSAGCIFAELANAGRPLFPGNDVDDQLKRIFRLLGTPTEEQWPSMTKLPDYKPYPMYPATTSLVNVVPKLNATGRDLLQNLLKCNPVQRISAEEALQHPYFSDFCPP
# Target sequence (Q15078 whole entry, looked up): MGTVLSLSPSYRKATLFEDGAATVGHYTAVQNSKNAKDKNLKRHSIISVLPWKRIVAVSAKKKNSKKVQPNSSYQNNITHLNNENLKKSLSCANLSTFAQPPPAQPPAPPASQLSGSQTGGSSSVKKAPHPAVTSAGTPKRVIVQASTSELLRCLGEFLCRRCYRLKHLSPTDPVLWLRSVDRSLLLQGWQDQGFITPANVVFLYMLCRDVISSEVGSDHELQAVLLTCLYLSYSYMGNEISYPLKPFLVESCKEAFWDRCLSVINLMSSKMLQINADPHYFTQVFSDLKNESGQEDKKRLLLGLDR
# CAL PDZ FP-1: CAL PDZ peptide-binding inhibitors, primary screen, biochemical, fluorescence polarization, Cer-tagged CAL PDZ, HTS. purified CAL PDZ, TMR-peptide fluorescence polarization, 1 h. inhibition, % at 20 µM. 330,000 compounds, 0.02% hits. AID 504414, 2011;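 active = highest replicate inhibition of at least 40%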;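 note: plate controls were DMSO neutral control wells for no effect and unlabeled competitor peptide control wells for full effect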
#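 Material: tagged CAL PDZ domain; buffer or medium: 25 mM sodium phosphate pH 7.4, 150 mM NaCl, TCEP, IgG, Thesit; compound dosing: single point, 20 µM; schedule: 1 h incubation at room temperature before polarization reading; measured by: FP readout, S and P plane fluorescence; read-out basis: percent inhibition from loss of millipolarization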
# CAL PDZ FP-2: untagged CAL PDZ binding inhibitors, primary screen, biochemical, fluorescence polarization, HTS; inhibition, % at 24.9 µM; 300,000 compounds, 0.92% hits; AID 602252, 2012; purified CAL PDZ, TMR-peptide fluorescence polarization, 1 h;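 active = mean inhibition of at least 30% with at least half of replicates also reaching 30%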;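 note: 0% = DMSO neutral control and 100% = excess unlabeled competitor peptide PRC23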
# ADP-Glo artifact: ADP-Glo luciferase interference without Dyrk1A, dose response, artefact control for Dyrk1A inhibitor project, biochemical, luminescence, cherry-pick, set 02 | shares compounds with Dyrk1A ADPGlo | ADP-Glo luciferase artifact assay, no Dyrk1A | AC50, µM (top dose mostly 12 µM), without a hit: at the top dose activity change, negative = inhibition | 1,300 tested, under 10 active | AID 588348, 2011;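 active = fitted half-maximal dose AC50 no more than ten times the top valid tested dose, with luminescence dropping as dose rises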
# Tb MetRS conf: T. brucei MetRS inhibitors, confirmation, biochemical, luminescence; AID 624412, 2012; shares compounds with TbMetRS inhib; T. brucei MetRS enzyme, luminescence (ATP depletion); inhibition, % at 11.9 µM; 1,400 compounds, 93% hits; in the data active = inhibition above about 7%
# Jurkat cytotox: Jurkat T cell cytotoxicity, cytotoxicity control for T. brucei MetRS inhibitor project, luminescence, high throughput. shares compounds with TbMetRS inhib. Jurkat cells viability, ATP luminescence. inhibition, % at 8.3 µM. 1,400 compounds, 12% hits. AID 624413, 2012; in the data active = inhibition above about 15%;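 note: 0% = vehicle and 100% = reference inhibitor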
# Tb MetRS inh FP: T. brucei MetRS inhibitors, orthogonal assay for T. brucei MetRS inhibitor project, biochemical, fluorescence polarization; 1,400 compounds, 44% hits; shares compounds with TbMetRS inhib; purified T. brucei MetRS; AID 651607, 2012; inhibition, % at 11.9 µM; in the data active = inhibition above about 17%;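 note: 0% = vehicle wells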
# Starred values were filed as active, the others as inactive; . = no result given. Shown are actives, neighbours in structure and some others; about 1.4% of the full set was active somewhere.
SMILES,Dyrk1A ADPGlo,PvdQ inh,TbMetRS inhib,CDK5 inh,CAL PDZ FP-1,CAL PDZ FP-2,ADP-Glo artifact,others
Cc1ccc(N2CCN(c3ccc(NC(=O)CCC(=O)O)cc3)CC2)cc1,-2,-6,0,-2,-1,6,.,
COc1ccccc1-c1sc2ccccc2c1C#Cc1ccc(N(C)C)cc1,51*,-11,0,1,0,-3,8%,
Cc1oc2ncnc(N)c2c1C,50*,5,-2,2,0,-3,8%,
O=C(NCc1ccncc1)[C@@H]1CCCN1C(=O)[C@@H]1CCCN1C(=O)c1cccc2ccccc12,.,.,0,.,.,.,.,
NC(c1csc(Nc2cc(NCCCO)ncn2)n1)c1ccccc1Cl (stereo unspecified),.,.,0,.,.,.,.,
S=c1sscc1-c1ccccc1,7,-10,0,0,0,-1,.,
COc1ccc(S(N)(=O)=O)cc1C(=O)NCC(C)(C)N1CCOCC1,0,6,-1,0,-2,-2,.,
C=CCc1ccc(OCCCOc2ccc(C)cc2OC)c(OC)c1,1,-15,-1,0,0,0,.,
Cc1[nH]c2ccccc2c1C(=O)C(=O)NCCc1ccc(S(N)(=O)=O)cc1,-2,5,50*,0,-1,.,.,Tb MetRS conf=66*;Jurkat cytotox=-3;Tb MetRS inh FP=45*
CC1=C(C(=O)OCc2ccc3c(c2)OCO3)C(c2ccc(F)cc2)NC(=O)N1 (stereo unspecified),70*,-3,0,4,-1,-2,8%,
COc1ccc(NC(=O)N(C)[C@H]2C[C@H]3c4[nH]c5ccccc5c4CCN3C(=O)[C@H]2[C@H](C)O)cc1,.,.,2,.,.,.,.,
O=C(CC1C(=O)N(c2ccc(Cl)cc2)C(=S)N1CCc1ccncc1)Nc1ccc(F)cc1 (stereo unspecified),1,-10,21*,-16,0,-1,.,Tb MetRS conf=23*;Jurkat cytotox=2;Tb MetRS inh FP=23*
CCN(CC)S(=O)(=O)c1ccc(OC)c(NC(=O)c2ccc([N+](=O)[O-])cc2)c1,-1,22,0,5,.,-3,.,
c1ccc2c(-c3nc(C4CCCCC4)no3)cc(-c3ccncc3)nc2c1,72*,1,-1,0,-3,.,8%,
O=C(Nc1nc2c(s1)CCCC2)C1CCCN1C(=O)c1cccs1 (stereo unspecified),-14,9,5.9*,0,-1,-4,.,Tb MetRS conf=3;Jurkat cytotox=-7;Tb MetRS inh FP=5
Cc1ccc(-n2cccn2)c(CN2CCCC(C(=O)c3ccc4c(c3)OCO4)C2)c1 (stereo unspecified),1,2,-1,0,-2,-1,.,
CCNC(=O)C1(C)CCCN(Cc2ccc3ccccc3c2Br)C1 (stereo unspecified),.,.,0,.,.,.,.,
Oc1ccc2c(c1)oc1cc(O)ccc12,90*,-15,0,13,-1,17,11%,
N=C1/C(=C\c2ccc(-c3cccc(C(=O)O)c3)o2)C(=O)N=C2SC=C(c3ccccc3)N12,61*,-9,0,0,-1,-3,8%,
O=c1[nH]c2cc(F)ccc2c2ccc(F)cc12,5,-16,0,1,-1,-1,.,
c1ccc(-n2ncc3c(NCCN4CCOCC4)ncnc32)cc1,2,9,-2,0,0,-2,.,
CSc1ncccc1C(=O)OCC(=O)N(CC(C)C)C1CCS(=O)(=O)C1 (stereo unspecified),2,-18,0,2,-1,-1,.,
CC1=C(C(=O)OCc2ccc3c(c2)OCO3)C(c2ccc(Cl)cc2)NC(=O)N1 (stereo unspecified),9,-9,1,2,-2,1,.,
CCN1CCN(CCCOc2ccc(Cl)cc2Br)CC1,-1,8,7.7*,1,-1,.,.,Tb MetRS conf=13*;Jurkat cytotox=8;Tb MetRS inh FP=6
Cc1ccc(-c2nc3ccsc3c(=O)o2)cc1,8,66*,-1,-1,-1,13,.,
SMILES,Dyrk1A ADPGlo,PvdQ inh,TbMetRS inhib,CDK5 inh,CAL PDZ FP-1,CAL PDZ FP-2,ADP-Glo artifact,others
CCc1ccccc1OCC(=O)Nc1cccc(S(=O)(=O)NC2=NCCCCC2)c1,.,-5,20*,1,-1,-2,.,Tb MetRS conf=40*;Jurkat cytotox=4;Tb MetRS inh FP=18*
COc1ccc(CN2C(=O)C(CC(=O)NC3CCCC3)CC(C(=O)N3CCOCC3)=C2C)cc1 (stereo unspecified),.,.,-1,.,.,.,.,
CC(=O)O[C@H](COc1c2ccoc2cc2oc(=O)ccc12)C(C)(C)O,68*,-3,0,0,-1,0,10%,
O=C(c1ccccn1)C1CCCN(Cc2cn[nH]c2-c2cc3ccccc3o2)C1 (stereo unspecified),-2,4,-1,-1,-2,-1,.,
Cc1ccc(Nc2nc3ccccc3n3cnnc23)cc1C,7,-12,2,-4,-1,-13,.,
Cc1cc(NS(=O)(=O)c2ccc(NC(=O)CSc3nc4ncc(Br)cc4[nH]3)cc2)nc(C)n1,-1,-18,6.1*,7,-3,-6,.,Tb MetRS conf=14*;Jurkat cytotox=-4;Tb MetRS inh FP=8
COc1ccc(CNc2nc3ccccc3n2C)c(O)c1,-1,-1,3,2,-3,-2,.,
Cc1ccc(NC(=O)CSc2nnc3c(n2)[nH]c2ccccc23)cc1,-3,-13,1,0,0,0,.,
c1cncc(-c2nc(NCCCn3ccnc3)c3ccccc3n2)c1,75*,-9,0,-1,-2,9,9%,
C=CCN1C(=O)/C(=C2/Sc3ccccc3N2CC)SC1=S,12,-7,-2,0,1,.,.,
COC(=O)[C@]12CCCCC=C1N(Cc1ccc3c(c1)OCO3)C(=O)[C@H](CC(=O)NCc1cccc3ccccc13)C2,.,.,-1,.,.,.,.,
Clc1ccc2nc(COc3ccccc3)[nH]c2c1,54*,-1,12*,0,.,-6,9%,Tb MetRS conf=24*;Jurkat cytotox=51*;Tb MetRS inh FP=21*
CCOc1ccc(-c2ccc(C3=CC(=O)C[C@H](c4ccc(F)cc4)C3)cc2)cc1,.,.,-1,.,.,.,.,

# Assay outcomes deposited in PubChem BioAssay by several laboratories.
